Bioassay records as filed in PubChem.
STAT1 activator: STAT1 signaling activation. NIH 3T3 STAT1-luciferase reporter, IFN-gamma, luminescence; 100% = IFN-gamma alone, no compound. activation (% of control), % at 5.5 µM. actives 2.6% (n = 200,000). AID 932;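 active = activation above the screen-wide mean activation plus 3 SD, cut at about 130% in these data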;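 also: raw ratio to IFN-gamma control signal so 100% means no change and 0% no light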
NF-kB neuron act: raises NF-kB expression in human neuronal cells. NF-kB reporter expression; active compounds read high. fold change at 12.5 µM. actives 1.6% (n = 190,000); in the data active = fold change above about 3.3
APP 5'UTR act: APP 5'UTR luciferase reporter activation | actives 1% (n = 190,000) | SH-SY5Y APP 5'UTR luciferase reporter, luminescence; zero percent = DMSO vehicle wells | activation, % at 2 µM | AID 1276;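 active = activation above a set limit, based on mean plus 3 SD of controls, cut at about 140% in these data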
MDM2 E3 inh: inhibitors of human Mdm2 E3 ubiquitin ligase | actives 0.11% (n = 210,000) | cell-based MDM2 ubiquitination luciferase reporter, 2 h; 0 = plate control, 100 = twice control, blank-subtracted | AID 1230 | signal enhancement, % at 5 µM;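 active = signal enhancement of 30% or more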;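 also: luminescence tracks abundance of the self-degrading MDM2-luciferase fusion protein; higher signal means inhibition of MDM2 E3 ligase activity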
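Timing – 2 h compound exposure at 37 °C · Assay system – mammalian cells stably expressing self-ubiquitinating, self-degrading MDM2 E3–luciferase fusion · Amount – 2000 cells seeded into each well · Measure – % luminescence enhancement versus blank-corrected plate control mean · Measured by – SteadyLite luminescence, 15 min reagent step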
PERK inh: blocks human PERK kinase. AID 1416. inhibition, % at 5.6 µM. actives 0.17% (n = 220,000). CHO PERK-DD fusion, SEAP luminescence translation reporter. Q9NZJ5;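 active = inhibition above the mean inhibition of all tested compounds plus 3 SD, set separately per screening campaign, cut at about 2.9% in these data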;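 also: PERK kinase domain activated by AP20187 dimerizer at 100 nM; 0% = DMSO with dimerizer and 100% = rapamycin at 8.4 µM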
AHR act: activates the human aryl hydrocarbon receptor; P35869; AHR-responsive luciferase reporter cells, luminescence; activation, % at 5 µM; actives 2.5% (n = 320,000); AID 2796; in the data active = activation above about 47%;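 also: 0% = vehicle wells and 100% = reference agonist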
AHR act cf: confirmation of human aryl hydrocarbon receptor activators | shares compounds with AHR act | human cells, AHR-responsive luciferase reporter, luminescence | activation, % at 9 µM | actives 87% (n = 2,300); in the data active = activation above about 49%;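 also: HepG2 hepatoma cells carrying a DRE-driven firefly luciferase reporter; 0% = vehicle wells and 100% = reference agonist wells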
PXR counter: counter-screen for AHR activators: human PXR activators | AID 434939 | shares compounds with AHR act | actives 88% (n = 2,300) | activation, % at 11.6 µM | cell-based PXR reporter, luciferase luminescence; in the data active = activation above about 11%;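 also: human hepatoma DPX-2 cells expressing full-length human PXR; 0% = DMSO and 100% = reference agonist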
Target sequence (O75469 whole entry, looked up): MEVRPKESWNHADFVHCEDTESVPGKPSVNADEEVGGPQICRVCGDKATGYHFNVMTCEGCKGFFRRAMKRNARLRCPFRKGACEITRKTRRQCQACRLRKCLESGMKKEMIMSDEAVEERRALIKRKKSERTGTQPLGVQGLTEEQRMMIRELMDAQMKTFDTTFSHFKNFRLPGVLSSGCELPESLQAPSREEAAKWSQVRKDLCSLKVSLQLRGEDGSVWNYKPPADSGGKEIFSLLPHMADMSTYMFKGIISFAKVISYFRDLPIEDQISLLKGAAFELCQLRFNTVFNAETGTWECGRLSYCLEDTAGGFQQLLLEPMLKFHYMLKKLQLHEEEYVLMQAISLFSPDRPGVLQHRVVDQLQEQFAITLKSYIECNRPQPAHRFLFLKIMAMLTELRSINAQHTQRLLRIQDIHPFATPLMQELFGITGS
Numbers without * were called inactive; / = no result shown. This is a sample that favours compounds with a hit; in the whole collection about 4.5% have one here.

SMILES	STAT1 activator	NF-kB neuron act	APP 5'UTR act	MDM2 E3 inh	PERK inh	AHR act	AHR act cf	PXR counter
O=C(NCc1ccccc1)NC(=O)c1ccccc1	104.6	1.68	9.7	2.7	-0.5	4.7	/	/
Cc1ccc(Nc2cc(-n3nc(C)cc3C)ncn2)c(C)c1	90.3	1.29	0.9	-7.6	0.1	14.2	/	/
CSCC[C@H](NC(=O)C1CCN(S(=O)(=O)c2ccccc2)CC1)C(=O)NC1CC1	/	/	/	/	/	-1.6	/	/
O=C(Nc1cccc(F)c1)N1CCCCCC1	/	/	/	/	/	3.5	/	/
CC(=O)Nc1cc(-c2nn3c(C)nnc3s2)ccc1C	105.9	1.34	1.8	-11.0	1.2	99.0*	88.6*	11.1*
O=C(CSc1nnc(SCc2ccc(Cl)cc2)s1)N/N=C/c1c[nH]c2ccccc12	98.3	1.02	-15.9	4.2	1.2	25.7	/	/
O=C(C[n+]1cc(Br)cc2ccccc21)c1ccccc1	/	/	/	/	/	93.4*	96.3*	103.3*
O=C(N=C1N=C2C=CC=CN2Cc2ccccc21)c1ccc(S(=O)(=O)N2CCCC2)cc1	/	/	/	-10.0	-0.3	13.6	/	/
Cc1ccc[n+](CC(=O)c2ccc(Br)cc2)c1C	/	/	/	/	/	83.1*	47.2*	/
OCCN(/C=N/c1nc(-c2ccc(Br)cc2)cs1)CCO	116.0	1.8	41.9	-27.1	0.6	6.5	/	/
O=c1oc2ccccc2n1CCc1ccccc1	109.8	0.97	17.0	-16.1	0.9	94.1*	100.4*	33.8*
C=C(C)CNC(=S)NN=C1c2ccccc2-c2ccccc21	95.3	0.99	-5.5	-8.0	-0.1	92.3*	87.5*	55.3*
Oc1[nH]c2ccccc2c1N=Nc1nncc2ccccc12	/	/	/	-23.5	-0.6	6.1	/	/
Cc1cc(=O)n2[nH]c(-c3ccccc3)cc2n1	110.2	1.76	29.5	-9.4	-0.3	30.7	/	/
NC(=O)CC(NC(=O)Cc1ccc(Br)cc1)c1ccc(NCc2ccc(F)cc2)c([N+](=O)[O-])c1 (stereo unspecified)	/	/	/	-7.2	/	10.9	/	/
COc1ccccc1C/C(N)=N/OC(=O)/C=C/c1ccccc1	106.4	1.14	21.8	-21.5	1.0	-2.8	/	/
O=C(Nc1ccc2nc(-c3cccs3)[nH]c2c1)c1ccco1	105.2	0.84	43.6	-4.7	0.5	-3.5	/	/
COc1ccc(-c2nc(-c3ccc(Br)o3)no2)cc1OC	126.0	1.76	4.8	-13.0	1.1	-3.0	/	/
O=C(Nc1ccc2c(c1)OCO2)c1c(Cl)nc2sccn12	131.3*	1.14	31.8	-3.3	-1.5	114.2*	154.2*	53.3*
Cc1ccc(C(C(=O)NC2CCCC2)N(CCCO)C(=O)Cn2nnc(-c3ccc(C)o3)n2)cc1 (stereo unspecified)	/	/	/	/	/	-0.1	/	/
COc1ccc(-c2[nH]c(-c3ccccc3)nc2SCC(=O)NCc2ccco2)cc1OC	97.1	0.94	10.5	-20.7	-1.0	121.1*	68.2*	75.1*
COc1ccccc1-c1sc2cc3c(cc2c1C#CC1(O)CCCCC1)OCO3	/	/	/	/	/	103.3*	100.9*	313.9*
Cc1c(CN2CCc3c([nH]c4ccccc34)C2CC(C)C)cnn1C (stereo unspecified)	88.9	1.26	2.7	-4.6	-0.1	19.3	/	/
Nc1nnnn1/N=C/c1cccc(OCc2ccccc2Cl)c1	98.0	1.14	-0.3	/	-0.5	10.2	/	/
c1cnc2c(OCc3nc4ccccc4[nH]3)cccc2c1	143.5*	2.73	/	-47.1	-1.4	110.3*	149.1*	110.5*
SMILES	STAT1 activator	NF-kB neuron act	APP 5'UTR act	MDM2 E3 inh	PERK inh	AHR act	AHR act cf	PXR counter
CCOc1ccc(NC(=O)c2ccccc2NC(=O)c2cccnc2)cc1	/	/	/	/	/	17.5	/	/
CCOC(=O)c1c(C)[nH]c(C(=O)N/N=C\c2ccccc2Cl)c1C	91.3	0.84	1.8	-6.5	-0.2	81.5*	73.3*	14.7*
COC(=O)c1ccccc1NC(=O)NCc1c(C)nn(C)c1C	96.1	0.93	26.9	-8.7	0.7	0.1	/	/
O=C(N/N=C/c1ccc2cccc(OCc3ccccc3)c2n1)c1ccc(Cl)cc1	104.6	1.64	5.7	-5.8	-1.1	99.5*	70.0*	12.7*
Cc1ccc(C(=O)N2CC(C)CC(C)C2)cc1NC1=NC2CS(=O)(=O)CC2S1 (stereo unspecified)	/	/	/	/	/	2.2	/	/
COc1ccc(N2C(=O)/C(=C/c3ccc([N+](=O)[O-])cc3)N=C2C)cc1	98.5	1.21	-3.3	20.7	0.3	-1.3	/	/
COc1cccc(/C=N/n2c(=O)[nH]c3ccccc32)c1OC	110.3	1.48	-1.2	-7.8	-0.4	118.2*	93.5*	17.7*
S=C(N/N=C/c1ccccc1Cl)Nc1cccc(Cl)c1Cl	/	/	/	-12.8	0.3	118.5*	102.8*	30.3*
Fc1ccc(Nc2cccc3nccnc23)cc1	115.4	1.23	13.2	1.2	-0.2	137.4*	57.7*	13.1*
O=C(Nc1cccnc1)c1sc(Nc2ccccc2F)nc1-c1ccccc1	119.5	1.19	-11.3	-8.2	1.8	33.8	/	/
O=C(CSc1nc(-c2ccccc2Cl)ns1)Nc1ccc2c(c1)OCO2	102.1	1.43	36.2	-0.4	0.8	87.1*	72.5*	16.6*
O=C(/C=C/c1ccccc1)N1CCN(CCN2C(=O)c3cccc4cccc(c34)C2=O)CC1	91.2	0.68	-3.7	3.1	0.2	102.0*	83.3*	51.2*
COCC(=O)Nc1nnc(-c2cccs2)s1	109.9	1.93	-4.2	-10.5	1.6	80.6*	94.5*	/
Cc1cc(C)nc(/N=C(\N)Nc2ccc(C)c([N+](=O)[O-])c2)n1	85.0	0.85	12.9	-10.1	-0.8	122.1*	83.9*	67.7*
Oc1[nH]c2ccccc2c1C=Nc1ccccc1	/	/	/	-10.5	-0.3	22.4	/	/
CCCCCCC(=O)Nc1nc(C)c(-c2csc(Nc3cc(Cl)ccc3C)n2)s1	89.5	1.02	0.8	-13.2	0.1	79.3*	80.9*	16.5*
COc1ccc(CNC(=O)C2CCCN(c3ncnc4c3nc3n4CCCCC3)C2)cc1 (stereo unspecified)	/	/	/	/	/	1.2	/	/
O=C(N/N=C/c1sc(=O)[nH]c1-[n+]1ccc2ccccc2c1)c1ccccc1[O-]	/	/	/	/	/	83.8*	71.3*	11.5*
Brc1ccc(-c2ccc(/C=N/Nc3nc4ccccc4[nH]3)o2)cc1	138.0*	1.7	85.0	3.3	-0.5	98.4*	121.4*	12.4*
O=[N+]([O-])c1ccc(NCCc2ccccc2)c(Br)c1	/	/	/	/	/	114.3*	104.3*	12.5*
Cc1ccc(OCCNC(=O)c2ccccc2OCc2c(C)noc2C)cc1	/	/	/	/	/	1.1	/	/
CSc1nc(C(=O)N2CCCC(Nc3ccc(C)c(C)c3)C2)cs1 (stereo unspecified)	/	/	/	/	/	108.4*	75.3*	119.4*
CCOC(=O)c1c(C)n(C)c2ccc(OC)c(NC(=O)c3cccs3)c12	106.5	0.91	-0.1	-6.0	-2.0	20.1	/	/
